Data taken from ChEMBL document CHEMBL4373687, “Introducing nitrogen atoms to amidoalkylindoles: potent and selective cannabinoid type 2 receptor agonists with improved aqueous solubility” (Medchemcomm, 2019).

Tests used:
Cannabinoid receptor 2 [1] = target: T1, Cannabinoid receptor 2 (Homo sapiens, UniProt P34972); test: Antagonist activity at human CB2-receptor expressed in CHO-K1 cells coexpressing G-alpha16 at 10 uM pre-incubated for 10 mins and later treated with 100 nM CB-receptor agonist, CP55940 by Fluo-4-AM dye based calcium mobilization assay; type: functional, cell-based
T1 sequence (P34972 whole entry): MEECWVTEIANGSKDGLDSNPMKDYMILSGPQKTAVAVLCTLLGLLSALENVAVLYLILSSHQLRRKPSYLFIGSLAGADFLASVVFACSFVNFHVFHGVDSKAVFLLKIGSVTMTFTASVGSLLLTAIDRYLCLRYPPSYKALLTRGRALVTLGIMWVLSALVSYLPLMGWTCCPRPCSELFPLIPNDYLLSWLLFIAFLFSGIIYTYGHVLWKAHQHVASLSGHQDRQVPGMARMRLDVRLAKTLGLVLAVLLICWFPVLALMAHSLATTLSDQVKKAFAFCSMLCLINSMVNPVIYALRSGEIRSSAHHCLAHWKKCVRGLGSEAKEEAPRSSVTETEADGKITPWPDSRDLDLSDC
How it was run: (§1)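 CHO-K1 cells stably co-expressing Gα16 and human CB1 or CB2, loaded with 2 μM fluo-4 AM in HBSS pH 7.4 at 37 °C for 45 min. Pre-incubated with compound for 10 min at room temperature, then CP55940 added at 100 nM. Peak calcium read over 60 s (ex 485/em 525 nm). Rimonabant positive control. Actives got eight-point curves in triplicate, sigmoidal fit for IC50.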

Cannabinoid receptor 1 [2] = target: T2, Cannabinoid receptor 1 (Homo sapiens, UniProt P21554); test: Antagonist activity at human CB1-receptor expressed in CHO-K1 cells coexpressing G-alpha16 at 10 uM pre-incubated for 10 mins and later treated with 100 nM CB-receptor agonist, CP55940 by Fluo-4-AM dye based calcium mobilization assay; type: cell-based; how it was run: as §1
T2 sequence (P21554 whole entry): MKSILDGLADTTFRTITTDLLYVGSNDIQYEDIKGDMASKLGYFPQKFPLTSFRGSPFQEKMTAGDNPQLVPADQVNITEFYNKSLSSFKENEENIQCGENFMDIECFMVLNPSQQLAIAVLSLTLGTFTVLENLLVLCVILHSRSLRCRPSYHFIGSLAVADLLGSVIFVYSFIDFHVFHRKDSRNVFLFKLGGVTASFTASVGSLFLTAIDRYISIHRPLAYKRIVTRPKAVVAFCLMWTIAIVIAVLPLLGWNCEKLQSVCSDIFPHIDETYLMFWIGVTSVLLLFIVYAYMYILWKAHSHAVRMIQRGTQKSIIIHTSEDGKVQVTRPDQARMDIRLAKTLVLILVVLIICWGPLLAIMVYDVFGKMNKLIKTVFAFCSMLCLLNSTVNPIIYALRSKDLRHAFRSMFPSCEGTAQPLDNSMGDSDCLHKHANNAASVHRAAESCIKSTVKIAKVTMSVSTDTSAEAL

Cannabinoid receptor 1 [3] = target: T2, Cannabinoid receptor 1; test: Agonist activity at human CB1-receptor expressed in CHO-K1 cells coexpressing G-alpha16 by Fluo-4-AM dye based calcium mobilization assay; type: cell-based
Cannabinoid receptor 2 [4] = target: T1, Cannabinoid receptor 2; test: Agonist activity at human CB2-receptor expressed in CHO-K1 cells coexpressing G-alpha16 by Fluo-4-AM dye based calcium mobilization assay; type: functional, cell-based
Cannabinoid receptor 2 [5] = target: T1, Cannabinoid receptor 2; test: Antagonist activity at human CB2-receptor expressed in CHO-K1 cells coexpressing G-alpha16 pre-incubated for 10 mins and later treated with 100 nM CB-receptor agonist, CP55940 by Fluo-4-AM dye based calcium mobilization assay; type: functional, cell-based; how it was run: as §1
Cannabinoid receptor 2 [6] = target: T1, Cannabinoid receptor 2; test: Agonist activity at human CB2-receptor expressed in CHO-K1 cells coexpressing G-alpha16 assessed as maximum efficacy by Fluo-4-AM dye based calcium mobilization assay relative to CP55940; type: functional, cell-based
How it was run: (§2)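 CHO-K1 cells stably co-expressing Gα16 and human CB1 or CB2, seeded 24 h. Loaded with 2 μM fluo-4 AM in HBSS (with sulfinpyrazone, pH 7.4) at 37 °C for 45 min. Compound added and calcium fluorescence recorded (ex 485/em 525 nm). CP55940 positive control, DMSO negative control. Compounds with >50% activation at 10 μM got eight-point curves in triplicate, sigmoidal fit for EC50.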

Cannabinoid receptor 2 [7] = target: T1, Cannabinoid receptor 2; test: Agonist activity at human CB2-receptor expressed in CHO-K1 cells coexpressing G-alpha16 at 10 uM by Fluo-4-AM dye based calcium mobilization assay; type: functional, cell-based; how it was run: as §2
Cannabinoid receptor 1 [8] = target: T2, Cannabinoid receptor 1; test: Agonist activity at human CB1-receptor expressed in CHO-K1 cells coexpressing G-alpha16 at 10 uM by Fluo-4-AM dye based calcium mobilization assay; type: cell-based; conditions: cho-k1, 10 µM; how it was run: as §2
Cannabinoid receptor 1 [9] = target: T2, Cannabinoid receptor 1; test: Antagonist activity at human CB1-receptor expressed in CHO-K1 cells coexpressing G-alpha16 pre-incubated for 10 mins and later treated with 100 nM CB-receptor agonist, CP55940 by Fluo-4-AM dye based calcium mobilization assay; type: cell-based; how it was run: as §1
Cannabinoid receptor 1 [10] = target: T2, Cannabinoid receptor 1; test: Agonist activity at human CB1-receptor expressed in CHO-K1 cells coexpressing G-alpha16 assessed as maximum efficacy by Fluo-4-AM dye based calcium mobilization assay relative to CP55940; type: cell-based; how it was run: as §2

Row | Structure (SMILES) | inhibition (Cannabinoid receptor 2 [1]) [%] | inhibition at 10 µM (Cannabinoid receptor 1 [2]) [%] | EC50 (Cannabinoid receptor 1 [3]; cho-k1) | EC50 (Cannabinoid receptor 2 [4]; read-out: EC50) [nM] | IC50 (Cannabinoid receptor 2 [5]; cho-k1) | Emax (Cannabinoid receptor 2 [6]) [%] | Activity (Cannabinoid receptor 2 [7]) [%] | Activity (Cannabinoid receptor 1 [8]) [%] | IC50 (Cannabinoid receptor 1 [9]) | EC50 (Cannabinoid receptor 1 [3]; read-out: EC50) [nM] | EC50 (Cannabinoid receptor 2 [4]; cho-k1) | IC50 (Cannabinoid receptor 2 [5]; read-out: IC50) [nM] | Emax (Cannabinoid receptor 1 [10]) [%]
1 | O=C(NC12CC3CC(CC(C3)C1)C2)c1nc2ccccc2[nH]1 | < 50 | < 50 | Not Active | 520 | Not Active | 85.3 | > 50 | < 50 | Not Active | – | – | – | –
2 | O=C(NC12CC3CC(CC(C3)C1)C2)c1cc2cccnc2n1CCN1CCOCC1 | > 50 | < 50 | – | – | – | – | < 50 | > 50 | Not Active | 650 | Not Active | 78 | 88.4
3 | O=C(NC12CC3CC(CC(C3)C1)C2)c1cn(CCN2CCOCC2)c2cccnc12 | < 50 | < 50 | Not Active | – | Not Active | – | < 50 | < 50 | Not Active | – | Not Active | – | –
4 | O=C(NC12CC3CC(CC(C3)C1)C2)c1cc2cnccc2n1CCN1CCOCC1 | < 50 | < 50 | Not Active | – | Not Active | – | < 50 | < 50 | Not Active | – | Not Active | – | –
5 | O=C(NC12CC3CC(CC(C3)C1)C2)c1cc2ncccc2n1CCN1CCOCC1 | < 50 | < 50 | Not Active | – | Not Active | – | < 50 | < 50 | Not Active | – | Not Active | – | –
6 | CCCCCn1c(C(=O)NC23CC4CC(CC(C4)C2)C3)cc2ncccc21 | < 50 | < 50 | Not Active | 220 | Not Active | 50 | > 50 | < 50 | Not Active | – | – | – | –
7 | CCCCCn1c(C(=O)NC23CC4CC(CC(C4)C2)C3)cc2cccnc21 | < 50 | < 50 | Not Active | 920 | Not Active | 46.2 | > 50 | < 50 | Not Active | – | – | – | –
8 | O=C(NC12CC3CC(CC(C3)C1)C2)c1cc2ncccc2[nH]1 | < 50 | < 50 | Not Active | 590 | Not Active | 38 | > 50 | < 50 | Not Active | – | – | – | –
9 | O=C(NC12CC3CC(CC(C3)C1)C2)c1c[nH]c2ccncc12 | < 50 | < 50 | Not Active | – | Not Active | – | < 50 | < 50 | Not Active | – | Not Active | – | –
10 | CCCCCn1cc(C(=O)NC23CC4CC(CC(C4)C2)C3)c2ncccc21 | > 50 | < 50 | – | – | – | – | < 50 | > 50 | Not Active | 180 | Not Active | 12 | 48.2
11 | CCCCCn1c(C(=O)NC23CC4CC(CC(C4)C2)C3)cc2cnccc21 | < 50 | < 50 | Not Active | – | Not Active | – | < 50 | < 50 | Not Active | – | Not Active | – | –
